Source: ChEMBL document CHEMBL1938354 (Eur J Med Chem, 2012)
pIC50, pKi: −log10 of the molar value. The source made the active and inactive calls. The rule behind the calls is not given here.

Assays:
[1] = target: T1, Aldo-keto reductase family 1 member B10 (Homo sapiens, UniProt O60218); test: Inhibition of human recombinant N-terminus His6-tagged AKR1B10 expressed in Escherichia coli BL21 DE3 assessed as pyridine-3-aldehyde reduction by spectrometric analysis
Method in brief: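 Purified recombinant 6-His AKR1B10 was assayed at 25 °C in 0.1 M potassium phosphate, pH 7.4, with 0.1 mM NADPH and 0.2 mM pyridine-3-aldehyde. Reductase rate was followed as NADPH absorbance change at 340 nm. IC50 is the mean of at least three determinations.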
Target sequence in this assay (O60218 whole entry): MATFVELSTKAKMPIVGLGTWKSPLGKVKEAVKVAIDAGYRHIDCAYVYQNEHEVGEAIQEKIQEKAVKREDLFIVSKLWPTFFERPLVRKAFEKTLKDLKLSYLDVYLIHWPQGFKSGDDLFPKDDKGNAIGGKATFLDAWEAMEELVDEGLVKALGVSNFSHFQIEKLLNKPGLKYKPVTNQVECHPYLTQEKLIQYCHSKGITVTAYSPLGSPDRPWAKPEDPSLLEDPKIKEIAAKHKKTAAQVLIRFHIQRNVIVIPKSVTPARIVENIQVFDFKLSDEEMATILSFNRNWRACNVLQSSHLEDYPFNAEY

Homo sapiens = species on record: Homo sapiens; test: Selectivity ratio of IC50 for human recombinant N-terminus His6-tagged AKR1B1 to IC50 for human recombinant N-terminus His6-tagged AKR1B10
Method in brief: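 IC50 values for purified recombinant AKR1B1 and AKR1B10 were each determined at 25 °C in 0.1 M potassium phosphate, pH 7.4, with 0.1 mM NADPH and 0.2 mM pyridine-3-aldehyde, by NADPH absorbance at 340 nm. Each IC50 is the mean of at least three determinations. The ratio is AKR1B1 IC50 over AKR1B10 IC50.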

[2] = target: Aldo-keto reductase family 1 member B1 (Homo sapiens, UniProt P15121); test: Inhibition of human recombinant N-terminus His6-tagged AKR1B1 expressed in Escherichia coli BL21 DE3 assessed as pyridine-3-aldehyde reduction by spectrometric analysis
U-937 [3] = test: Growth inhibition of AKR1B10-overexpressing human U937 cells at 1 uM by trypan blue dye exclusion assay; assay type: functional, cell-based
Method in brief: (§1)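 U937 cells were transiently transfected with pGW1 plasmid carrying AKR1B10 cDNA and resuspended in fresh growth medium. They were seeded at 5 × 10⁴ cells/ml and treated with inhibitor for 0, 24, 48 and 72 h. Viable cells were counted by trypan blue exclusion.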

HeLa [4] = test: Cytotoxicity against human HeLa cells after 24 hrs by trypan blue dye exclusion assay; assay type: functional; details: read-out: LD50 (the source's name)
HeLa [5] = test: Growth inhibition of human HeLa cells at 0.2 uM by trypan blue dye exclusion assay; assay type: functional, cell-based
[6] = target: T1, Aldo-keto reductase family 1 member B10; test: Competitive inhibition at human recombinant N-terminus His6-tagged AKR1B10 expressed in Escherichia coli BL21 DE3 assessed as inhibition of NADP+ linked geraniol oxidation by fluorescence analysis
Target sequence in this assay (O60218 whole entry): as above

U-937 [7] = test: Growth inhibition of human U937 cells at 0.2 uM by trypan blue dye exclusion assay; assay type: functional, cell-based
[8] = target: Aldo-keto reductase family 1 member B10 (Homo sapiens, UniProt O60218, S304A); test: Competitive inhibition at human recombinant N-terminus His6-tagged AKR1B10 Ser304Ala mutant expressed in Escherichia coli BL21 DE3 assessed as inhibition of NADP+ linked geraniol oxidation by fluorescence analysis
Aldo-keto reductase family 1 member B10 (Homo sapiens, UniProt O60218, S304A), sequence (O60218 whole entry S304A): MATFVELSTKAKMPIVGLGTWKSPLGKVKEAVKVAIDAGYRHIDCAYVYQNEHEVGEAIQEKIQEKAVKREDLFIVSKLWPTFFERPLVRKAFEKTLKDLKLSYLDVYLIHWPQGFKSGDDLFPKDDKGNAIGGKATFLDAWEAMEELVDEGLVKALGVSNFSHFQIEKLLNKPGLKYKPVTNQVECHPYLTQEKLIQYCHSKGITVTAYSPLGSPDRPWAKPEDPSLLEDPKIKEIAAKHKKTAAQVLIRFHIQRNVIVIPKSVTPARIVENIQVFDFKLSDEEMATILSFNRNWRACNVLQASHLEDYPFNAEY

[9] = target: Aldo-keto reductase family 1 member B10 (Homo sapiens, UniProt O60218, Q303S); test: Competitive inhibition at human recombinant N-terminus His6-tagged AKR1B10 Gln303Ser mutant expressed in Escherichia coli BL21 DE3 assessed as inhibition of NADP+ linked geraniol oxidation by fluorescence analysis
Aldo-keto reductase family 1 member B10 (Homo sapiens, UniProt O60218, Q303S), sequence (O60218 whole entry Q303S): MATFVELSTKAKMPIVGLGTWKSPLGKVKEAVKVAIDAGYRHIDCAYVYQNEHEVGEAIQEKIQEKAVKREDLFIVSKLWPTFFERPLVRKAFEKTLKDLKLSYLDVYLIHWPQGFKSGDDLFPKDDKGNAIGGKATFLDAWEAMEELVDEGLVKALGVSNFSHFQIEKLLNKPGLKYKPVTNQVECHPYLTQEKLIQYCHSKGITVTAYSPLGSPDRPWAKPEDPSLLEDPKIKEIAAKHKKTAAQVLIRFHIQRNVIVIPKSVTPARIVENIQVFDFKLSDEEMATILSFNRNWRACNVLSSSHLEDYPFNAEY

[10] = target: T1, Aldo-keto reductase family 1 member B10; test: Inhibition of AKR1B10-mediated farnesal metabolism in human HeLa cells preincubated for 2 hrs measured after 6 hrs following [1-14C]farnesol addition; assay type: cell-based
Method in brief: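 HeLa cells were transfected with pGW1-AKR1B10 and pretreated with inhibitor at a range of concentrations for 2 h. They were then incubated with [1-¹⁴C]farnesol for 6 h, and reduction of the resulting farnesal was analysed. Percent inhibition is the mean of duplicate experiments.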
Target sequence in this assay (O60218 whole entry): as the sequence (O60218 whole entry) above

[11] = target: T1, Aldo-keto reductase family 1 member B10; test: Competitive inhibition at human recombinant N-terminus His6-tagged AKR1B10 expressed in Escherichia coli BL21 DE3 assessed as inhibition of NADP+ linked geraniol oxidation by fluorescence analysis
Method in brief: (§2)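 Recombinant wild-type or mutant AKR1B10 with N-terminal 6-His tag was expressed in E. coli BL21(DE3) pLysS and purified to homogeneity. The Phe123Ala mutant was made by site-directed mutagenesis. Kinetics used NADP+-linked geraniol oxidation, read by NADPH fluorescence (ex 340/em 455 nm) at 25 °C. Five substrate concentrations (0.5–5 × Km) were run with saturating coenzyme. Ki is the mean of at least three determinations.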
Target sequence in this assay (O60218 whole entry): as above

[12] = target: T1, Aldo-keto reductase family 1 member B10; details: HeLa, 0.2 uM
Target sequence in this assay (O60218 whole entry, looked up): as the sequence (O60218 whole entry) above

[13] = target: Aldo-keto reductase family 1 member B10 (Homo sapiens, UniProt O60218, W220Y); test: Competitive inhibition at human recombinant N-terminus His6-tagged AKR1B10 Trp220Tyr mutant expressed in Escherichia coli BL21 DE3 assessed as inhibition of NADP+ linked geraniol oxidation by fluorescence analysis
Aldo-keto reductase family 1 member B10 (Homo sapiens, UniProt O60218, W220Y), sequence (O60218 whole entry W220Y): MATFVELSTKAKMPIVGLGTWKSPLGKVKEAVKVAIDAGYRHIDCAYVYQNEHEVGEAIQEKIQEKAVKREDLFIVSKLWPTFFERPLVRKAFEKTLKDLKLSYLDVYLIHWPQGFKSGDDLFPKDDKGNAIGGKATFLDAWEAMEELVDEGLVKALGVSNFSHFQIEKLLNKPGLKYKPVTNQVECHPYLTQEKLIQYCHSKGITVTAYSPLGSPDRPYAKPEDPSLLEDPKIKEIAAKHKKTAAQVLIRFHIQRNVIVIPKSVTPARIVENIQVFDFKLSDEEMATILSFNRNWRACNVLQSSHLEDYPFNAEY

U-937 [14] = test: Growth inhibition of AKR1B10-overexpressing human U937 cells at 0.2 uM by trypan blue dye exclusion assay; assay type: functional, cell-based; method in brief: as §1
[15] = target: Aldo-keto reductase family 1 member B10 (Homo sapiens, UniProt O60218, Q303S/V301L); test: Competitive inhibition at human recombinant N-terminus His6-tagged AKR1B10 Val301Leu/Gln303Ser double mutant expressed in Escherichia coli BL21 DE3 assessed as inhibition of NADP+ linked geraniol oxidation by fluorescence analysis
Aldo-keto reductase family 1 member B10 (Homo sapiens, UniProt O60218, Q303S/V301L), sequence (O60218 whole entry V301L/Q303S): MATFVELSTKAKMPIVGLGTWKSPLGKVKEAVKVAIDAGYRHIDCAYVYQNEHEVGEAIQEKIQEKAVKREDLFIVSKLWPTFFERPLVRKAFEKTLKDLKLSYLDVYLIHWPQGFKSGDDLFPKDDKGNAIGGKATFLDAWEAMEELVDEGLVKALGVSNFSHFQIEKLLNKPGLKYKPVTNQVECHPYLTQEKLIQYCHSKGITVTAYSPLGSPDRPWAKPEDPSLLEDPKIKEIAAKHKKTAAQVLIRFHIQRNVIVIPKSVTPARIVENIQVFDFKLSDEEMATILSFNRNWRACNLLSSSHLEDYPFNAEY

[16] = target: Aldo-keto reductase family 1 member B10 (Homo sapiens, UniProt O60218, Q114T); test: Competitive inhibition at human recombinant N-terminus His6-tagged AKR1B10 Gln114Thr mutant expressed in Escherichia coli BL21 DE3 assessed as inhibition of NADP+ linked geraniol oxidation by fluorescence analysis
Aldo-keto reductase family 1 member B10 (Homo sapiens, UniProt O60218, Q114T), sequence (O60218 whole entry Q114T): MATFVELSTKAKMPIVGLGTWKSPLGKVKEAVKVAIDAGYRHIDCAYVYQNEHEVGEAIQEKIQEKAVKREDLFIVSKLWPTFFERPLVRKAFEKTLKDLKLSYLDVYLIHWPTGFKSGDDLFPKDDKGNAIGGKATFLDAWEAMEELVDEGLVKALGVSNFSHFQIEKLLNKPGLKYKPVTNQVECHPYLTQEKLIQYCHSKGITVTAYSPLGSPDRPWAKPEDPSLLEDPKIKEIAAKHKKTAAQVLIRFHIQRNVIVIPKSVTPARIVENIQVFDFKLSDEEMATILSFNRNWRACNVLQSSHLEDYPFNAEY

[17] = target: Aldo-keto reductase family 1 member B10 (Homo sapiens, UniProt O60218, F123A); test: Competitive inhibition at human recombinant N-terminus His6-tagged AKR1B10 Phe123Ala mutant expressed in Escherichia coli BL21 DE3 assessed as inhibition of NADP+ linked geraniol oxidation by fluorescence analysis; method in brief: as §2
Aldo-keto reductase family 1 member B10 (Homo sapiens, UniProt O60218, F123A), sequence (O60218 whole entry F123A): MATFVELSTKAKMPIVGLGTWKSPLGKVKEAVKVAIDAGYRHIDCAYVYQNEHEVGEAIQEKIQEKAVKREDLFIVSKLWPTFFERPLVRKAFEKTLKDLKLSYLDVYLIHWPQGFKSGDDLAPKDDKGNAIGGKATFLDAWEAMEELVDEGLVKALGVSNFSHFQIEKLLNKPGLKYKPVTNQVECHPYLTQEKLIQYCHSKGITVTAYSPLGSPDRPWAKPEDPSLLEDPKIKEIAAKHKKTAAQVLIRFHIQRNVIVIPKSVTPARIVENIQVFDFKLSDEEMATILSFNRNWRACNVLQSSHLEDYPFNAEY

[18] = target: Aldo-keto reductase family 1 member B10 (Homo sapiens, UniProt O60218, V301L); test: Competitive inhibition at human recombinant N-terminus His6-tagged AKR1B10 Val301Leu mutant expressed in Escherichia coli BL21 DE3 assessed as inhibition of NADP+ linked geraniol oxidation by fluorescence analysis
Aldo-keto reductase family 1 member B10 (Homo sapiens, UniProt O60218, V301L), sequence (O60218 whole entry V301L): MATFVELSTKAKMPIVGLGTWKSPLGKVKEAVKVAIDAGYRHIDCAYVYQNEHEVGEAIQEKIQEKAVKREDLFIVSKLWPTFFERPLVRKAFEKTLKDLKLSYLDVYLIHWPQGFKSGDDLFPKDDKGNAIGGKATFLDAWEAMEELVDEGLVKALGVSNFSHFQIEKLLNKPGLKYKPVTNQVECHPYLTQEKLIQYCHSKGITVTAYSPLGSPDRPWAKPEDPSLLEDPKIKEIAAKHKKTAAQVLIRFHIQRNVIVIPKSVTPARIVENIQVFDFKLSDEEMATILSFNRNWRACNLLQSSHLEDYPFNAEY

[19] = target: T2, Aldo-keto reductase family 1 member A1 (Homo sapiens) (UniProt P14550); test: Inhibition of human AKR1A1 at 30 uM
T2 sequence (whole entry): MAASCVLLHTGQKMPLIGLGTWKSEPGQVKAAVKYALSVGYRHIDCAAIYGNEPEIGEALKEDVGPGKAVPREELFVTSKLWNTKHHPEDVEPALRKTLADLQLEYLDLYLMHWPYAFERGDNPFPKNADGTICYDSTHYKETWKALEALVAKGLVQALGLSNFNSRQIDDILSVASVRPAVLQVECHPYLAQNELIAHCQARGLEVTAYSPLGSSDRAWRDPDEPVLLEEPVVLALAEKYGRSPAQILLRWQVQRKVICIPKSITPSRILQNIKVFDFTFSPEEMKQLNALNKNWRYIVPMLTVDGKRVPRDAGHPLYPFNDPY

Structure (SMILES) | pIC50 [1] | Ratio IC50 (Homo sapiens) | pIC50 [2] | other results
O=C(/C=C/c1ccc(O)c(O)c1)OCc1ccccc1 [BENZYL CAFFEATE] | 6.68 | 2 | 6.40 | –
O=C(O)/C=C/c1ccc(O)c(O)c1 [CAFFEIC ACID] | 4.05 | – | – | –
CC(C)=CCc1cc(/C=C/C(=O)O)ccc1O [DRUPANIN] | 4.31 | – | 4.42 | –
O=C(/C=C/c1ccc(O)c(O)c1)OCCc1ccccc1 [CAFFEIC ACID PHENETHYL ESTER] | 7.10 | 7 | 6.24 | growth inhibition (GI) (U-937 [3]): Active; CC50 (HeLa [4]): 56000 nM; growth inhibition (GI) (HeLa [5]): inactive; pKi [6]: 7.34; growth inhibition (GI) (U-937 [7]): inactive
O=C(/C=C/c1cccc(O)c1)OCCCc1ccccc1 | 5.51 | 13 | 4.39 | –
O=C(O)/C=C/c1ccc(O)cc1 [COUMARIC ACID] | 4.20 | – | 4.12 | –
O=C(/C=C/c1ccc(O)c(O)c1)O[C@@H]1[C@H](O)C[C@@](O)(C(=O)O)C[C@H]1OC(=O)/C=C/c1ccc(O)c(O)c1 (relative stereo) | 6.62 | – | – | –
COc1cc(O)ccc1/C=C/C(=O)OCCCc1cccc(O)c1 | 8.21 | 790 | 5.31 | pKi [8]: 8.46; pKi [9]: 8.15; pIC50 [10]: 6.52; pKi [11]: 8.59; inhibition [12]: Active; pKi [13]: 7.82; CC50 (HeLa [4]): 36000 nM; growth inhibition (GI) (U-937 [14]): Active; pKi [15]: 7.64; growth inhibition (GI) (HeLa [5]): inactive; pKi [16]: 8.12; pKi [17]: 8.29; pKi [18]: 8.24; inhibition [19]: inactive; growth inhibition (GI) (U-937 [7]): inactive
O=C(/C=C/c1ccc(O)c(O)c1)O[C@@H]1C[C@](O)(C(=O)O)C[C@@H](O)[C@H]1O (relative stereo) [CHLOROGENIC ACID] | 5.10 | – | – | –
CC(C)OC(=O)/C=C/c1ccc(O)cc1 [ISOPROPYL 3-(4-HYDROXYPHENYL)ACRYLATE] | 6.04 | 7 | 5.21 | –
CC(C)=CCc1cc(/C=C/C(=O)O)cc(CC=C(C)C)c1O [ARTEPILLIN] | 4.28 | – | 4.64 | –
O=C(/C=C/c1ccccc1)OCCc1ccccc1 [PHENETHYL CINNAMATE] | 4.74 | 1 | 4.64 | –
O=C(/C=C/c1cccc(O)c1)OCCc1ccccc1 | 4.72 | 4 | 4.14 | –

More lines, main results first:

pIC50 [1] | Ratio IC50 (Homo sapiens) | pIC50 [2] | Structure (SMILES) | other results
7.89 | 554 | 5.14 | COc1cc(O)ccc1/C=C/C(=O)OCCc1ccccc1 | –
7.77 | 558 | 5.02 | COc1cc(O)ccc1/C=C/C(=O)OCCc1ccccc1O | –
7.64 | 478 | 4.96 | COc1cc(O)ccc1/C=C/C(=O)OCCCc1ccc(O)cc1 | –
8.05 | 766 | 5.16 | COc1cc(O)ccc1/C=C/C(=O)OCCCc1ccccc1O | –
7.68 | 52 | 5.96 | O=C(/C=C/c1ccc(O)cc1)OCCCc1ccccc1 | –
6.89 | – | 7.06 | O=C(/C=C/c1ccc(O)c(O)c1)O[C@@H]1C[C@](O)(C(=O)O)C[C@@H](OC(=O)/C=C/c2ccc(O)c(O)c2)[C@H]1O (relative stereo) | –
7.85 | 229 | 5.49 | COc1cc(O)ccc1/C=C/C(=O)OCCc1ccc(O)cc1 | –
7.89 | 562 | 5.14 | COc1cc(O)ccc1/C=C/C(=O)OCCc1cccc(O)c1 | –
7.80 | 688 | 4.96 | COc1cc(O)ccc1/C=C/C(=O)OCCCc1ccccc1 | –
7.16 | 31 | 5.66 | O=C(/C=C/c1ccc(O)cc1)OCCc1ccccc1 | –
6.89 | 17 | 5.66 | O=C(/C=C/c1ccc(O)cc1)OCc1ccccc1 | –
